# According to ChEMBL document CHEMBL1134321, “Structure-based generation of a new class of potent Cdk4 inhibitors: new de novo design strategy and library design” (J Med Chem, 2001):
# Test: Inhibitory activity against CDK4 using recombinant human cyclin D2-CDK4 complex expressed in sf9 cells
# Method in brief: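 Recombinant human cyclin D2–Cdk4, baculovirus-expressed in Sf9 cells and HPLC-purified; incubated with 50 µM ATP plus 0.5-1.5 µCi [33P]-ATP, 100 µM or 400 µM G1 peptide, in 20 mM Tris-HCl pH 7.4, 10 mM MgCl2, 4.5 mM 2-mercaptoethanol, 1 mM EGTA, 30 °C, 45 min.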
row,Structure (SMILES),IC50 [µM]
1,O=C(Nc1ccccn1)Nc1cccc2c1C(=O)NC2=O,3.6
2,O=C(Nc1ccccn1)NC1CCCCC1,> 100
3,O=C(Nc1ccncc1)Nc1cccc2ccc(O)cc12,110
4,CSc1ccc(NC(=O)Nc2cccc3c(O)cccc23)cc1,40
5,COc1nc(N)c(C#N)c(-c2ccc3c(c2)OCO3)c1C#N,36
6,O=C(Nc1ccc2c[nH]nc2c1)Nc1ccccn1,0.67
7,Cc1[nH]c2ccccc2c1/C=C1/NC(=S)NC1=O,14
8,O=C(Nc1ccc2ncccc2c1)Nc1ccc2ncccc2c1,77
9,Nc1nc(N)c2nc(-c3ccccc3)c(N)nc2n1 [TRIAMTERENE],210
10,O=C(Nc1cc(-c2cccs2)ccn1)Nc1cccc2c1C1CCCN1C2=O (stereo not drawn),0.011
11,O=C(Nc1ccccn1)Nc1cccc2c1-c1ccccc1C2=O,0.1
12,Nc1nc(O)c2nc(CNc3ccc(C(=O)O)cc3)cnc2n1 [PTEROIC ACID],16
13,O=C(Nc1cccc2ccc(O)cc12)NC1CCCC1,150
14,CN(C)c1cc(NC(=O)Nc2cccc(Cl)c2)c2ccccc2n1,36
15,O=C(Nc1ccccn1)Nc1cccc2c1[C@H]1CCCN1C2=O,0.042
16,O=C(Cc1ccccc1)Nc1cccc2ccc(O)cc12,> 1000
17,C=C(O)c1ccc2n1C(=O)c1cccc(NC(=O)Nc3ccccn3)c1-2,0.017

row,Structure (SMILES),IC50 [µM]
1,O=C(Nc1ccccc1)Nc1cccc2ccc(O)cc12,120
2,O=C(Nc1ccccn1)Nc1cccc2ccc(O)cc12,7.6
3,Nc1nc(N)nc(C2=Cc3cc(Cl)ccc3OC2)n1,450
4,O=C(NCc1ccccc1)Nc1cccc2ccc(O)cc12,410
5,O=C(Nc1ccccn1)Nc1cccc2ncccc12,2.4
6,O=C1NC(=S)NC(=O)C1=Cc1c(O)ccc2ccccc12,100
7,O=C(Nc1ccccn1)Nc1cccc2c1[C@@H]1CCCN1C2=O,0.19
8,O=C(Nc1cccnc1)Nc1cccc2ccc(O)cc12,340
9,CN(C)c1cc(NC(=O)Nc2ccccc2)c2ccccc2n1,90
10,O=C1NC(=O)C(=Cc2ccc3c(c2)OCO3)C(=O)N1,350
11,O=C(Nc1ccccc1)Nc1ccccn1,100
12,CC(C)NC(=O)Nc1cccc2ccc(O)cc12,220
13,O=C(Nc1ccccn1)Nc1cccc2c1-c1cccn1C2=O,0.034
14,O=C(NCc1ccccc1)Nc1ccccn1,> 100
15,Cc1ccc(Cl)cc1NC(=O)Nc1cccc2ccc(O)cc12,44
16,O=C(Nc1nccs1)Nc1cccc2ccc(O)cc12,23
